Data set [1] has as its system Pseudoalteromonas haloplanktis. In words: Antibacterial activity against Pseudoalteromonas haloplanktis after 24 hrs by microtiter broth dilution method. The data set is classed as functional. Put shortly:
(§1)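 Marine bacteria at 2×10^8 cells/mL incubated with compound (0.5, 1, 2.5, 5, 10, 25, 50, 100 µg/mL) in Mueller Hinton broth supplemented with NaCl (15 g/L), 25 °C, 24 h, 96-well format. Six replicates per treatment alongside a seawater control. MIC read against the seawater control by microtiter broth dilution.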
On the technique in general: In broth dilution the organism is exposed to a series of concentrations in liquid medium.

Data set [2] deals with Marinobacterium stanieri. Kind of data set: Antibacterial activity against Marinobacterium stanieri ATCC 27130 after 24 hrs by microtiter broth dilution method. It is filed as functional. Put shortly: as §1
The nature of data set [3]: Toxicity against Balanus amphitrite stage 2 nauplii after 24 hrs. It is filed as organism-based. Particulars: amphibalanus amphitrite, in vivo. Put shortly: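 Ten to fifteen stage-II barnacle nauplii per well in 2 mL solution; compounds at 0.5, 1, 2.5, 5, 10, 25, 50 and 100 µg/mL; six replicates per treatment and control. Swimming and dead nauplii counted after 24 h exposure; LC50 is the concentration giving 50% mortality relative to control, derived from the dose-response data.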

In data set [4] the test system is Aliivibrio fischeri. Kind of data set: Antibacterial activity against Vibrio fischeri ATCC 7744 after 24 hrs by microtiter broth dilution method. The data set is classed as functional. Put shortly:
as §1

The test system of data set [5] is Amphibalanus amphitrite. Kind of data set: Antifouling activity in Balanus amphitrite assessed as inhibition of cyprid larvae settlement after 24 hrs. It is filed as functional, organism-based. Put shortly: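 Cyprids obtained by filtration 4 days after larval release from field-collected adults. 10–15 cyprids per well in 2 mL seawater containing compound at 0.5–100 µg/mL (0.5, 1, 2.5, 5, 10, 25, 50, 100). Kept in darkness at 28 °C for 24 h, six replicates. Larvae scored as dead, settled or swimming under a dissecting microscope. EC50 calculated as 50% settlement inhibition relative to the seawater control.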

The subject of data set [6] is Cobetia marina. In words: Antibacterial activity against Cobetia marina ATCC 25374 after 24 hrs by microtiter broth dilution method. The data set is classed as functional. Put shortly:
as §1

The mark [7] stands for this setting: Pseudoalteromonas haloplanktis, 24 h, read-out: MIC.
Setting [8] is: Marinobacterium stanieri, ATCC 27130, 24 h, read-out: MIC.
The mark [9] stands for this setting: Aliivibrio fischeri, ATCC 7744, 24 h, read-out: MIC.
Where [10] appears, read: Amphibalanus amphitrite, 24 h, read-out: EC50.
Where [11] appears, read: Cobetia marina, ATCC 25374, 24 h, read-out: MIC.

Converted amounts (≈) assume the structure as drawn.

These results are taken from ChEMBL document CHEMBL1157466, “Antifouling activity of meroditerpenoids from the marine brown alga Halidrys siliquosa” (J Nat Prod, 2008).

Broadly, the MIC is the least concentration at which growth counts as inhibited. The term LC50 denotes the concentration lethal to half of the exposed cells or organisms. Lower therefore signals greater toxicity. In general, EC50 refers to the concentration needed to bring the measured effect to its halfway point.

On to `COc1cc(C)c(O)c(C/C=C(\C)CC(=O)/C=C(/C)CCCC(C)C(=O)C(O)C=C(C)C)c1` (stereo not given), for which the MIC turned out to be 1 µg/mL (≈ 2.19 µM) in data set [1] (setting [7]), 1 µg/mL (≈ 2.19 µM) in data set [2] (setting [8]), 0.5 µg/mL (≈ 1.09 µM) in data set [4] (setting [9]) and 0.5 µg/mL (≈ 1.09 µM) in data set [6] (setting [11]). In data set [3], this compound gave an LC50 at 24 h of 5 µg/mL (≈ 10.9 µM). In data set [5] (setting [10]), the EC50 was determined as 1 µg/mL (≈ 2.19 µM).

`COc1cc(C)c2c(c1)C=CC(C)(CC(=O)/C=C(\C)CCCC(C)[C@@H](O)C(=O)C=C(C)C)O2` (stereo not given in full): the MIC in data set [1] (setting [7]), in data set [2] (setting [8]), in data set [4] (setting [9]) and in data set [6] (setting [11]) was > 100 µg/mL each time. Besides, the LC50 at 24 h in data set [3] was > 100 µg/mL. In addition, the half-maximal effective concentration (EC50) in data set [5] (setting [10]) is > 100 µg/mL.

In the case of `COc1cc(C)c(O)c(C/C=C(\C)CC(=O)/C=C(/C)CCCC(C)C(O)C(=O)C=C(C)C)c1` (stereo not given), the minimum inhibitory concentration (MIC) in data set [1] (setting [7]), in data set [2] (setting [8]), in data set [4] (setting [9]) and in data set [6] (setting [11]) was > 100 µg/mL in each case. For the same compound, the LC50 at 24 h in data set [3] was > 100 µg/mL. Also, the EC50 in data set [5] (setting [10]) is > 100 µg/mL.

For `COc1cc(C)c(O)c(C/C=C(\C)CC(O)/C=C(\C)CCCC(C)C(=O)C(O)C=C(C)C)c1` (stereo not given), the minimal inhibitory concentration (MIC) in data set [1] (setting [7]) amounted to 1 µg/mL (≈ 2.18 µM); in data set [2] (setting [8]), 1 µg/mL (≈ 2.18 µM); in data set [4] (setting [9]), 0.5 µg/mL (≈ 1.09 µM); in data set [6] (setting [11]), 1 µg/mL (≈ 2.18 µM). Also, in data set [3], the LC50 at 24 h is 10 µg/mL (≈ 21.8 µM). The EC50 in data set [5] (setting [10]) was 5 µg/mL (≈ 10.9 µM).

With `COc1cc(C)c(O)c(C/C=C(\C)CC(=O)/C=C(\C)CCCC(C)C(=O)C(O)C=C(C)C)c1` (stereo in doubt; 3), the MIC in data set [1] was 10 µg/mL (≈ 21.9 µM); in data set [2], 5 µg/mL (≈ 10.9 µM); in data set [4], 5 µg/mL (≈ 10.9 µM); in data set [6], 5 µg/mL (≈ 10.9 µM). In addition, the LC50 at 24 h in data set [3] is > 100 µg/mL.

On to `COc1cc(C)c(O)c(C/C=C(\C)CC(=O)/C=C(\C)CCCC(C)C(=O)C(O)C=C(C)C)c1` (stereo in doubt; 4), for which the MIC in data set [1], in data set [2], in data set [4] and in data set [6] was >100 µg/mL in each case. In data set [5] (setting [10]), the concentration for a half-maximal effect (EC50) was > 100 µg/mL.

Regarding `COc1cc(C)c(O)c(C/C=C(\C)CC(=O)/C=C(\C)CCCC(C)C(O)C(=O)C=C(C)C)c1` (stereo in doubt; 8), the minimal inhibitory concentration (MIC) in data set [1] was determined as 10 µg/mL (≈ 21.9 µM); in data set [2] it was 10 µg/mL (≈ 21.9 µM); in data set [4], 25 µg/mL (≈ 54.7 µM); in data set [6], 10 µg/mL (≈ 21.9 µM). For the same compound, the median lethal concentration (LC50) at 24 h in data set [3] is > 100 µg/mL. The half-maximal effective concentration (EC50) in data set [5] is > 100 µg/mL.

Take `COc1cc(C)c(O)c(C/C=C(\C)CC(=O)/C=C(\C)CCCC(C)C(O)C(=O)C=C(C)C)c1` (stereo in doubt; 9): the MIC in data set [1] was 1 µg/mL (≈ 2.19 µM); in data set [2], 1 µg/mL (≈ 2.19 µM); in data set [4] it was 2.5 µg/mL (≈ 5.47 µM); in data set [6], 2.5 µg/mL (≈ 5.47 µM). The EC50 in data set [5] was determined as 4 µg/mL (≈ 8.76 µM).
